Compounds with a hit are over-represented: about 1.4% of the library has one in this group of screens.
PERK inhibitor = blocks human PERK kinase | 0.17% of 220,000 active | inhibition, % at 5.6 µM | Q9NZJ5 | CHO PERK-DD fusion, SEAP luminescence translation reporter;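 active = inhibition above the mean inhibition of all tested compounds plus 3 SD, set separately per screening campaign, cut at about 2.9% in these data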;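 also: PERK kinase domain activated by AP20187 dimerizer at 100 nM; 0% = DMSO with dimerizer and 100% = rapamycin at 8.4 µM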
STAT3 inh = STAT3 signaling inhibition. U3A cells, IL-6 STAT3-luciferase reporter, luminescence; host cell line lacks STAT1. inhibition, % at 5.5 µM. 0.89% of 190,000 active;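 active = inhibition above the mean inhibition across all screened compounds plus 3 SD, cut at about 44% in these data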;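 also: 0% = DMSO only wells and 100% = 100 µM nifuroxazide control wells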
STAT3 act = activators of IL-6 induced STAT3 signaling; U3A cells, IL-6 STAT3-luciferase reporter, luminescence; 100% = signal with IL-6 EC80 alone; activation (% of control), % at 5.6 µM; 0.91% of 190,000 active;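 active = activation above the screen-wide mean of compound activation plus 3 SD, cut at about 130% in these data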;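 also: 0% = background luminescence of wells with medium and substrate only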
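Test system: STAT3-luciferase reporter U3A cells; Detection: reporter luminescence signal; Times: 1 h compound pre-exposure, 6 h IL-6 stimulation, 37 °C; Benchmarks: IL-6-only high control; Also added: IL-6 stimulus at 33 ng/mL final.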
STAT1 blocker = STAT1 signaling inhibition. NIH 3T3 STAT1-luciferase reporter, IFN-gamma, luminescence. inhibition, % at 5.5 µM. 0.35% of 200,000 active;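 active = inhibition above a set limit, the mean inhibition across all tested compounds plus 3 SD, cut at about 34% in these data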;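 also: 0% = IFN-gamma with DMSO and 100% = IFN-gamma with 300 µM nifuroxazide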
Platelet DG rel = modulates dense granule release in human platelets; human platelet-rich plasma, SFLLRN dense granule ATP release, luminescence; inhibition, %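 (compounds screened at 7.5 µM in platelet-rich plasma)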; 0.22% of 300,000 active;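 active = mean replicate score, as percent of positive control, at or above 50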
Starred values were filed as active, the others as inactive; x = no result shown; ! = repeats disagree.

SMILES	PERK inhibitor	STAT3 inh	STAT3 act	STAT1 blocker	Platelet DG rel
Cc1cc(C)n(-c2nc3ccccc3c(=O)n2OCc2ccc(F)cc2)n1	0	-31	135*	10	4
CNC(=S)Nc1ccc(C(N)=O)cc1	0	4	102	4	58*
COc1cccc(-c2cn3nc(C)c(C)nc3n2)c1	0	25	83	-30	74*
O=C(NC1CC1)c1ccc(-c2nc3ccccc3s2)s1	0	106*	14	75*	27
Cc1ccc(C(=O)Nc2cc3ccccc3oc2=O)cc1	1	106*	10	94*	50*
COc1ccc(CC(=O)O/N=C(\N)c2ccccn2)cc1	3.1*	x	x	x	-2
COc1ccc(C(=O)N2c3ccccc3C=CC2C#N)cc1 (stereo not drawn)	0	6	91	2	1
CCOC(=O)C1CCN(C=Nc2cc(C)on2)CC1	0	0	102	-2	57*
Cc1cc(NC(=O)c2ccccc2)ccc1NC(=O)Cc1ccccc1	x	x	x	x	-5
O=C(/C=C1\NCC2c3ccccc3CCN2C1=O)c1ccccc1 (stereo not drawn)	1	-31	134*	1	4
COc1cc(OC)cc(C(=O)NNC(=O)c2ccccn2)c1	0	-6	108	-6	-3
COc1ccccc1CN1CCC(n2nccc2NC(=O)CCCc2ccccc2)CC1	x	x	x	x	20
CCn1c(SCC(=O)N(C)c2c(N)n(Cc3ccccc3)c(=O)[nH]c2=O)nc2ccccc21	-1	x	x	x	59*
O=C1Nc2ccc(Br)cc2C1Cc1ccccc1F (stereo not drawn)	x	x	x	x	-1
Oc1cccc(-c2nc3c4c(ncn3n2)-c2ccccc2CC42CCCC2)c1	0	8	98	1	0
COc1ccc(C(=O)NNC(=O)c2ccccn2)cc1	1	99*	18	92*	77*
CCS(=O)(=O)Nc1ccc(-c2nnc(SCC(=O)OC)o2)cc1	1	17	93	4	50*
O=C(Nc1ccc(Cl)cc1)c1ccc(CN2CCc3ccccc3C2)cc1	x	x	x	x	1
CC(=O)Nc1ccc(N/C=C/C(=O)c2ccco2)cc1	1	4	96	-45	20
Nc1ccc(-c2nc3ccc(N)cc3s2)cc1	1	x	x	x	54*
Cc1cccc(C2c3[nH]c4ccccc4c3CCN2C(=O)c2ocnc2C)n1 (stereo not drawn)	-1	-27	125	11	1
Cc1cc(-c2nnc(CCC(=O)NC(C)c3ccccc3Cl)o2)no1 (stereo not drawn)	0	0	100	3	8
CCN(CC)CCn1c2ccccc2c2cnc(N)c(C#N)c21	-1	-74	169*	-83	7
CCCOc1ccc(-c2cn3ccccc3n2)cc1	2	88*	23	69*	43
O=c1cc(-c2cccc(F)c2)[nH]c2ccccc12	0	-43	133*	-9	-2
SMILES	PERK inhibitor	STAT3 inh	STAT3 act	STAT1 blocker	Platelet DG rel
Cc1ccc2oc(-c3cccc(NC(=O)C4CCCO4)c3)nc2c1 (stereo not drawn)	1	-9	110	-43	5
COc1nc(-c2ccccc2)nnc1-c1ccccc1	0	-62	153*	-61	2
O=C1NCC(COc2cccc3ccccc23)O1 (stereo not drawn)	3.1*	5	100	-6	-1
CCCS(=O)(=O)c1cnc(C2COc3ccccc3O2)nc1N (stereo not drawn)	x	x	x	x	66*
CCc1cc2c(N3CCN(c4ccccc4)CC3)ncnc2s1	-1	46*	67	7	5
COc1ccc(-c2nn(-c3ccccc3)cc2/C=N/NC(=O)c2ccc(Br)o2)cc1	0	45*	69	0	5
CC(=O)Oc1c(C)cc(Cl)cc1C(=O)Nc1ccc([N+](=O)[O-])cc1Cl	1	46*	63	3	8
COc1cccc(OC)c1NC(=O)CN1CCN(C)CC1	x	x	x	x	8
O=C(COC(=O)c1ncc(Cl)c(Cl)c1Cl)Nc1ccccc1OC(F)F	0	-40	134*	-2	-9
Cn1c(=O)[nH]c(=O)c2c1nc(CN1CCN(c3cccc(Cl)c3)CC1)n2CCc1ccccc1	-1	0	103	6	5
O=[n+]1c2c(n([O-])c3c1CCC3)CCCC2	1	-36	136*	-1	-20
O=C(Nc1ccc([N+](=O)[O-])cc1)C1C(c2ccccc2)=C1c1ccccc1	1	-26	133*	-6	-3
COc1ccccc1N1C(=O)N(C(C)=O)C2C1Nc1ccccc1N2C (stereo not drawn)	-1	-35	134*	17	-3
CC(=O)N1CSCC1C(=O)NNS(=O)(=O)c1cccc(C(F)(F)F)c1 (stereo not drawn)	1	x	x	x	-10
CN=c1scc(-c2cccs2)n1/N=C/c1ccccc1O	1	107*	9	47*	12
O=C(Nc1ccon1)c1sc2cc(Cl)ccc2c1Cl	x	x	x	x	-4
Cc1ccc(C(=O)Nc2ccc3c(c2)CCC3)cc1	0	88*	24	64*	-14
Cc1nnc(NC(=O)c2ccc3ccccc3n2)s1	1	-34	136*	-45	-6
CCCC(=O)Nc1nc2ccc(OCC)cc2s1	0	4	101	-55	-7
COc1ccccc1NC(=O)Nc1ccc(C(=O)N2CCCCC2)cc1	-1	x	x	x	92*
Cc1ccc(-c2ccc(/C=N/NC(=O)c3ccccc3O)o2)cc1	3.1*	x	x	x	-3
Cc1ccc(S(=O)(=O)NCCCN(C)C)cc1	3.2*	-5	105	11	18
Cc1oc(S(=O)(=O)N2CCCCC2)cc1NC(=O)Nc1ccc(F)cc1	1	x	x	x	-9
C/C(O)=C(\C#N)c1nnc2n1CCCCC2	2	3	101	0	5
O=C(O)c1ccc(Nc2ncnc3c2cnn3Cc2ccccc2)cc1	0	2	105	-2	1
SMILES	PERK inhibitor	STAT3 inh	STAT3 act	STAT1 blocker	Platelet DG rel
O=C(NC(=S)Nc1ccc(-c2ccc(CO)o2)cc1)c1cccs1	1	12	91	1	7
Cc1ccc(C(=O)Nc2cccc(C(=O)O)c2)cc1	0	98*	19	82*	22
CCC(C)(C)NC(=O)C(c1ccc(F)cc1)N(Cc1cccs1)C(=O)c1cnccn1 (stereo not drawn)	0	-3	106	-3	-4
Cn1c(=O)c(C(=O)c2ccccc2)nc2ccccc21	1	-7	111	-3	20
CC1CCN(C(=O)C2CCN(S(=O)(=O)c3ccc(-n4cnnn4)cc3)CC2)CC1	x	x	x	x	3
O=c1ccc(-c2ccccc2)n[nH]1	3.0*	8	99	-5	4
COC(=O)c1cc2c(=O)n3ccccc3nc2n(C(C)C)c1=N	1	-39	136*	-4	x
